According to ChEMBL document CHEMBL1132112, “Novel modifications in the alkenyldiarylmethane (ADAM) series of non-nucleoside reverse transcriptase inhibitors” (J Med Chem, 1999):
pEC50, pIC50: −log10 of the molar value.

Legend:
[1] = system: CEM-SS; assay: 50% inhibitory concentration for cytopathicity of HIV-1 RF in CEM-SS cells; NA=Not active (EC50 uM); type: functional, cell-based, Homo sapiens
Summary of the method: (§1)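 CEM-SS cells infected with HIV-1 RF; drug-induced protection from viral cytopathic effect read by XTT, as percent of uninfected drug-free control. EC50 is the concentration giving 50% protection. Triplicate wells on each plate, two sister plates; the plate EC50s (each a triplicate average) were averaged. XTT results were confirmed by supernatant RT and p24 levels. NA means no inhibition up to the concentration cytotoxic to uninfected cells.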

[2] = system: CCRF-CEM; assay: Concentration inhibiting 50% of mock-infected CEM cells.; type: functional; settings: Homo sapiens
Summary of the method: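 Uninfected (mock-infected) CEM-SS cultures exposed to drug. Viability by XTT, expressed as percent of drug-free control. CC50 is the concentration causing 50% cell death. Triplicates on each plate, two sister plates averaged.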

[3] = molecular target: T1, Human immunodeficiency virus type 1 reverse transcriptase (Human immunodeficiency virus 1, UniProt Q72547); assay: Inhibition of HIV-1 Reverse transcriptase using poly-(rc)-oligo(dg) as the template primer.
Summary of the method: (§2)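 Purified p66/51 HIV-1 reverse transcriptase. Inhibition read as incorporation of [32P]-TTP into poly(rA)·oligo(dT) or of [32P]GTP into poly(rC)·oligo(dG) homopolymer template-primer.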

[4] = molecular target: T1, Human immunodeficiency virus type 1 reverse transcriptase; assay: Inhibition of HIV-1 Reverse transcriptase using poly-(ra)-oligo(dt) as the template primer.; settings: for pIC50: read-out: IC50; summary of the method: as §2
[5] = molecular target: T1, Human immunodeficiency virus type 1 reverse transcriptase; assay: Inhibition of HIV-1 Reverse transcriptase using poly-(rc)-oligo(dg) as the template primer; NI=No inhibition
Summary of the method: (§3)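 Purified p66/51 HIV-1 reverse transcriptase. Inhibition read as incorporation of [32P]-TTP into poly(rA)·oligo(dT) or of [32P]GTP into poly(rC)·oligo(dG) homopolymer template-primer. IC50 taken as concentration giving 50% inhibition.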

[6] = molecular target: T1, Human immunodeficiency virus type 1 reverse transcriptase; assay: Inhibition of HIV-1 Reverse transcriptase using poly-(ra)-oligo(dt) as the template primer; no inhibition; summary of the method: as §3
[7] = system: CEM-SS; assay: Inhibition of cytopathic effect of HIV-1 RT containing the specified mutation K103N in CEM-SS cells.; type: functional, cell-based, Homo sapiens
[8] = system: CEM-SS; assay: Inhibition of cytopathic effect of HIV-1 RT containing the specified mutation L100I in CEM-SS cells.; type: functional, cell-based, Homo sapiens
[9] = system: CEM-SS; assay: Inhibition of cytopathic effect of HIV-1 RT containing the specified mutation Y181C in CEM-SS cells.; type: functional, cell-based, Homo sapiens
[10] = system: CEM-SS; assay: Inhibition of cytopathic effect of HIV-1 RT containing the specified mutation Y181C resistant to AZT in CEM-SS cells.; type: functional, cell-based, Homo sapiens
[11] = system: Human immunodeficiency virus 1; assay: Inhibition of cytopathic effect of HIV-1 strain wild type enzyme NL4-3 in CEM-SS cells.; type: functional, organism-based; settings: Human immunodeficiency virus 1, CEM-SS
[12] = system: CEM-SS; assay: Fold resistance of HIV-1 RT containing the specified mutation V106A in CEM-SS cells.; type: functional, Homo sapiens
[13] = system: CEM-SS; assay: Fold resistance of HIV-1 RT containing the specified mutation 4X AZT in CEM-SS cells; S=Enhanced sensitivity; type: functional, cell-based; settings: Homo sapiens
[14] = system: CEM-SS; assay: Fold resistance of HIV-1 RT containing the specified mutation A98G in CEM-SS cells.; type: functional, Homo sapiens
[15] = system: CEM-SS; assay: Fold resistance of HIV-1 RT containing the specified mutation K101E in CEM-SS cells.; type: functional, Homo sapiens
[16] = system: CEM-SS; assay: Fold resistance of HIV-1 RT containing the specified mutation K103N in CEM-SS cells; NC=No significant change in sensitivity; type: functional, cell-based; settings: Homo sapiens
[17] = system: CEM-SS; assay: Fold resistance of HIV-1 RT containing the specified mutation V179D in CEM-SS cells.; type: functional, Homo sapiens
[18] = system: CEM-SS; assay: Fold resistance of HIV-1 RT containing the specified mutation Y181C in CEM-SS cells.; type: functional, Homo sapiens
[19] = system: CEM-SS; assay: Fold resistance of HIV-1 RT containing the specified mutation Y188C in CEM-SS cells.; type: functional, Homo sapiens
[20] = system: CEM-SS; assay: Fold resistance of the specific mutation in RT to the compound; S=Enhanced sensitivity; type: functional, cell-based; settings: Homo sapiens
[21] = system: CEM-SS; assay: 50% inhibitory concentration for cytopathicity of HIV-1 RF in CEM-SS cells.; type: functional, cell-based; settings: Homo sapiens; summary of the method: as §1
[22] = Therapeutic index was determined for the compound as CC50/EC50; settings: read-out: TI
Summary of the method: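 Ratio of CC50 (XTT viability, uninfected CEM-SS) to EC50 (XTT protection from HIV-1 RF cytopathicity in CEM-SS). Both values come from triplicates on each plate, two sister plates averaged. NA means no antiviral inhibition up to the cytotoxic concentration.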

[23] = system: CEM-SS; assay: 50% inhibitory concentration for cytopathicity of HIV-1 RF in CEM-SS cells; NA=Not active; type: functional, cell-based, Homo sapiens; summary of the method: as §1

COC(=O)CC=C(c1cc(Cl)c(OC)c(C(=O)OC)c1)c1cc(Cl)c(OC)c(C(=O)OC)c1
EC50 [1]: Not Active
CC50 [2]: 13.3 µM
pIC50 [3]: 5.66
pIC50 [4]: < 4.00

CCC1(CCCC=C(c2cc(Cl)c(OC)c(C(=O)OC)c2)c2cc(Cl)c(OC)c(C(=O)OC)c2)OCCO1
EC50 [1]: Not Active
CC50 [2]: 19.9 µM
IC50 [5]: Not Active
IC50 [6]: Not Active

COC(=O)CCCC=C(c1cc(Cl)c(OC)c(C(=O)OC)c1)c1cc(Cl)c(OC)c(C(=O)OC)c1
pEC50 [7]: < 4.30
pEC50 [8]: < 6.80
pEC50 [9]: < 4.30
pEC50 [10]: < 4.30
CC50 [2]: 31.6 µM
pEC50 [11]: 5.75

CCCCCC=C(c1cc(Br)c(OC)c(C(=O)OC)c1)c1cc(Br)c(OC)c(C(=O)OC)c1
Fold resistance [12]: >8
Fold resistance [13]: Enhanced sensitivity
Fold resistance [14]: 2
Fold resistance [15]: >8
Fold resistance [16]: No significant changed
Fold resistance [17]: >8
Fold resistance [18]: >8
Fold resistance [19]: >8
Fold resistance [20]: Enhanced sensitivity

CCC(=O)CCCC=C(c1cc(Cl)c(OC)c(CO)c1)c1cc(Cl)c(OC)c(CO)c1
EC50 [1]: Not Active
CC50 [2]: 14.2 µM

COC(=O)CCC=C(c1cc(Cl)c(OC)c(C(=O)OC)c1)c1cc(Cl)c(OC)c(C(=O)OC)c1
pEC50 [21]: 5.32
CC50 [2]: 29.4 µM
pIC50 [3]: 5.14
selectivity ratio [22]: 6.1
pIC50 [4]: < 4.00

CCC1(CCC/C=C(\c2cc(Cl)c(OC)c(C=O)c2)c2cc(Cl)c(OC)c(CO)c2)OCCO1
EC50 [23]: Not Active
CC50 [2]: 5.8 µM
pIC50 [3]: 4.50
IC50 [4]: No inhibition

COC(=O)c1cc(C(=CCCc2ccccc2)c2cc(Br)c(OC)c(C(=O)OC)c2)cc(Br)c1OC
EC50 [1]: Not Active
CC50 [2]: 31.5 µM

COC(=O)c1cc(C(=CCCCCBr)c2cc(Cl)c(OC)c(C(=O)OC)c2)cc(Cl)c1OC
pEC50 [21]: 5.55
CC50 [2]: 98.7 µM
pIC50 [3]: 4.96
pIC50 [4]: 5.72

CCC(=O)CCCC=C(c1cc(Cl)c(OC)c(C=O)c1)c1cc(Cl)c(OC)c(C=O)c1
EC50 [23]: Not Active
CC50 [2]: 1.13 µM

COC(=O)CCCCC(c1cc(Cl)c(OC)c(C(=O)OC)c1)c1cc(Cl)c(OC)c(C(=O)OC)c1
EC50 [1]: Not Active
CC50 [2]: 21.3 µM
pIC50 [3]: 4.00
